“And” between values parts separate entries of the source, which are not always exact repeats. Equal entries are not always repeated.

Series [1] relates to rats. Particulars: sc, data published previously; cited from earlier work.
The target in the next series is hCB2 receptor (Homo sapiens, UniProt P34972). In words: Radioligand competition binding, human CB2 in HEK293 membranes, [3H]CP-55,940.
The next series addresses mCB2 receptor (Mus musculus, UniProt P47936). The experiment in a line: Radioligand competition binding, mouse CB2 in HEK293 membranes, [3H]CP-55,940.
Series [2] addresses rCB1 receptor (rat brain membranes) (Rattus norvegicus, UniProt P20272). In words: Radioligand competition binding, rat brain CB1, [3H]CP-55,940. For orientation: Loss of bound radioactivity is the signal in a displacement assay; it reports binding, not function.
In a further series the test system is male CD-1 mice. The experiment in a line: Tail-flick withdrawal. The class given is in vivo, mouse. Particulars: 0.3 and 1.0 mg/kg ip, descending phase 180 and 360 min.
The subject of series [3] is rats. In words: Hypothermia testing in rats. The class given is in vivo, rat. An outline of the steps:
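Female Sprague–Dawley rats (250–350 g, n = 6/group), reused with ≥5 days between sessions. Test compound was dissolved in 20% ethanol/20% alkamuls/60% saline, then diluted with saline. Temperature was taken by a thermistor probe at 6 cm depth in minimally restrained, isolated rats. Two baselines 15 min apart; injected after the second; read every 30 min to 3 h, then hourly to 6 h. ED50 = dose lowering temperature 3 °C.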

Another series concerns mouse plasma esterases. In words: In vitro plasma stability toward mouse plasma esterases. The class given is in vitro ADME. Particulars: 200 μM in mouse plasma, 37 °C; Stable = no observable hydrolysis within 5 h. A digest of the protocol: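 Test compound at 200 μM in mouse plasma, incubated at 37 °C with 100 rpm shaking. Samples taken at various time points were diluted 1:4 in acetonitrile and centrifuged to remove protein. Supernatant was analysed by HPLC on a C18 column. Half-life came from an exponential decay fit.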

Chain of mCB2 receptor (P47936 whole entry): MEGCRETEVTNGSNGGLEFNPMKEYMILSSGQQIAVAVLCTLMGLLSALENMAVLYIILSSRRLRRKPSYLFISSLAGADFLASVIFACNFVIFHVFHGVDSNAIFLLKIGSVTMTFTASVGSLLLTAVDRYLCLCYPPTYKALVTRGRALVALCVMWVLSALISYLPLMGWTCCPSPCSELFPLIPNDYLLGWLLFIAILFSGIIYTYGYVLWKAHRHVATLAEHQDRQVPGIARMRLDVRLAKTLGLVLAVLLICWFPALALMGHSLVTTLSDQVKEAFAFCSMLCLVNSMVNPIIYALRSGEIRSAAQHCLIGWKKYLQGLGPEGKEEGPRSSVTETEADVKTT
Chain of hCB2 receptor (P34972 whole entry): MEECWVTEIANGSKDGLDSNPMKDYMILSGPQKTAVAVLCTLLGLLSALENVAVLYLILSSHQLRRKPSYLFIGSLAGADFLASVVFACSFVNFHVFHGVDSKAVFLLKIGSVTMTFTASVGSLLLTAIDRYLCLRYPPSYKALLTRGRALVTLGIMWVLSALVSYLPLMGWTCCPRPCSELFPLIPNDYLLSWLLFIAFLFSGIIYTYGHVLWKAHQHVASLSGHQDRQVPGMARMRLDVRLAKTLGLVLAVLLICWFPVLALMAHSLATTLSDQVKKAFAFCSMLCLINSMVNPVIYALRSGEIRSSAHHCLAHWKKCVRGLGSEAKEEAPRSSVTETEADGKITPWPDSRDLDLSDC
Chain of rCB1 receptor (rat brain membranes) (P20272 whole entry): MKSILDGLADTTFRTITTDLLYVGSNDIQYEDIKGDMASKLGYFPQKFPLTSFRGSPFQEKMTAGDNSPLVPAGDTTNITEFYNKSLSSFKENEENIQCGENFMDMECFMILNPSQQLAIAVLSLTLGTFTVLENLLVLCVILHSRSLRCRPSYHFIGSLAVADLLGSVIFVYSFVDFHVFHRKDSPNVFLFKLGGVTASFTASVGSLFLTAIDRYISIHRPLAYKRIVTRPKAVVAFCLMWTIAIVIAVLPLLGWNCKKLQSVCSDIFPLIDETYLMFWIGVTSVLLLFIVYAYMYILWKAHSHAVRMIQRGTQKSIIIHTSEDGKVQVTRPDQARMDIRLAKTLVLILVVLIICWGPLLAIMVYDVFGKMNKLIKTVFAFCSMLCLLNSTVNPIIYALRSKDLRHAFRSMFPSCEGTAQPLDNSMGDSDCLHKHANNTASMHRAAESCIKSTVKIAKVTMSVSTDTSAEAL

`CCCCCCC(C)(C)c1cc(O)c2c(c1)OC(C)(C)[C@@H]1CC=C(C)C[C@@H]21` [(−)-Δ^8-THC-DMH, (−)-Δ^8-THC-dimethylheptyl]: the “ED50 (dose required to reduce temperature by 3 °C)” value in the series on rats [1] is on record as 0.29 mg/kg.
Turning to `CCOC(=O)C(C)(C)c1cc(O)c2c(c1)OC(C)(C)[C@@H]1CC=C(C)C[C@@H]21` [Compound 8b, 2-[(6aR,10aR)-6a,7,10,10a-Tetrahydro-1-hydroxy-6,6,9-trimethyl-6H-dibenzo[b,d]pyran-3-yl]-2-methyl-propanoic Acid Ethyl Ester], on hCB2 receptor, the “fold higher binding affinity for hCB2 compared to (−)-Δ^8-THC” value is on record as 24 fold. The “fold higher binding affinity for mCB2 compared to (−)-Δ^8-THC” value on mCB2 receptor came out at 78 fold.
With `CC1=CC[C@@H]2[C@@H](C1)c1c(O)cc(C(C)(C)C(=O)OCCCCn3ccnc3)cc1OC2(C)C` [Compound 9d, 2-[(6aR,10aR)-6a,7,10,10a-Tetrahydro-1-hydroxy-6,6,9-trimethyl-6H-dibenzo[b,d]pyran-3-yl]-2-methyl-propanoic Acid 4-(1H-Imidazol-1-yl)butyl Ester], in series [2], the “fold reduction of CB1 affinity relative to 10b” value is given as ~ 8 fold.
Take `CC1=CC[C@@H]2[C@@H](C1)c1c(O)cc(C(C)(C)C(=O)OCCCC#N)cc1OC2(C)C` [Compound 10a, 2-[(6aR,10aR)-6a,7,10,10a-Tetrahydro-1-hydroxy-6,6,9-trimethyl-6H-dibenzo[b,d]pyran-3-yl]-2-methyl-propanoic Acid 3-Cyano-propyl Ester]: the “offset of the analgesia effect compared to 2b” value in the series with male CD-1 mice is “significantly faster”. Further, in the series on rats [3] (0.1 mg/kg sc, from average baseline of 37.8 ± 0.1 °C), the “reduction of body temperature” value was found to be 4.5 ± 0.5 °C. Further, the “fold more potent than (−)-Δ^8-THC-DMH and/or 2b” value in the series with rats [3] (hypothermia) is 8–10 fold and 10 fold.
`CCCCCNC(=O)C(C)(C)c1cc(O)c2c(c1)OC(C)(C)[C@@H]1CC=C(C)C[C@@H]21` [Compound 18, 2-[(6aR,10aR)-6a,7,10,10a-Tetrahydro-1-hydroxy-6,6,9-trimethyl-6H-dibenzo[b,d]pyran-3-yl]-2-methyl-N-pentylpropanamide]: the “mouse plasma t1/2” value with mouse plasma esterases was “Stable ^e”.

Values taken from PMC4306527 (Journal of medicinal chemistry, 2014).
